# Measured values collected from several papers.
# Protocols differ between the studies behind these lines.
# Organism: Plasmodium falciparum
# Read-out: parasite growth
SMILES,technique,strain,time,setting,IC50
C[C@@H]1CC[C@H]2[C@@H](C)C(=O)O[C@@H]3O[C@@]4(C)CC[C@@H]1[C@]32OO4,,W2,72 h,"drug-resistant strain, blood stage",0.0038 µg/mL
CCN(CC)CCCC(C)Nc1ccnc2cc(Cl)ccc12 (stereo not shown),,D6,72 h,blood stage,0.01 µg/mL
Cc1cccc(C(=O)O)c1NC(=O)c1cccc(-c2ccccc2)c1,resazurin,NF54,48 h,gametocyte,665 nM
CC1=C(C)C(c2ccc[nH]2)=NC1=Cc1ccc(CCCCCCCCCC(C)O)[nH]1 (stereo not shown),,D6,,blood stage,1080 nM
CO[C@H]1/C=C/O[C@@]2(C)Oc3c(C)c(O)c4c(O)c(c(/C=N/N5CCN(C)CC5)c(O)c4c3C2=O)NC(=O)/C(C)=C\C=C[C@H](C)[C@H](O)[C@@H](C)[C@@H](O)[C@@H](C)[C@H](OC(C)=O)[C@@H]1C,SYBR Green,,,blood stage,7810 nM
CCN(CC)CCCC(C)Nc1ccnc2cc(Cl)ccc12 (stereo not shown),,D6,,blood stage,30 nM
Clc1ccc2c(nc(N3CCNCC3)n2Cc2ccccc2)c1Br,,NF54,,blood stage,71 nM
COC1=CC(c2ccc[nH]2)=NC1=Cc1ccc(CCCCCCCCCCCCO)[nH]1,,D6,,blood stage,38 nM
CC[C@@H](C)[C@H]1O[C@@H](c2c(O)c(-c3ccccc3)cn(O)c2=O)[C@H](C)C[C@@H]1C,,W2,72 h,"drug-resistant strain, blood stage",0.2 µg/mL
C#CCCCCCCCCC=CCC(O)CC(O)CO (stereo not shown),,D6,,blood stage,> 47.6 µg/mL
CCN(CC)CCCC(C)Nc1ccnc2cc(Cl)ccc12 (stereo not shown),ELISA,3D7,,blood stage,7.4 nM
C[C@@H]1CN(c2nc3cc(Cl)ccc3n2Cc2ccccc2)C[C@H](C)N1,,NF54,,blood stage,216 nM
c1ccc(Oc2ccc(-c3cc(C4CCOCC4)[nH]n3)cc2)cc1,SYBR Green,,,blood stage,70200 nM
COC(=O)c1ccc2c(c1)nc(C1CCNCC1)n2Cc1ccccc1,,NF54,,blood stage,3830 nM
Cc1ccc(C(=O)Nc2ccc(S(=O)(=O)O)c3cc(S(=O)(=O)O)cc(S(=O)(=O)O)c23)cc1NC(=O)c1cccc(NC(=O)Nc2cccc(C(=O)Nc3cc(C(=O)Nc4ccc(S(=O)(=O)O)c5cc(S(=O)(=O)O)cc(S(=O)(=O)O)c45)ccc3C)c2)c1,SYBR Green,,,blood stage,> 100000 nM
C[C@@H]1CC[C@H]2[C@@H](C)C(=O)O[C@@H]3O[C@@]4(C)CC[C@@H]1[C@]32OO4,,W2,,"drug-resistant strain, blood stage",0.009 µg/mL
Cc1ccc(-c2ccccc2C(=O)Nc2c(C)cccc2C(=O)O)cc1,,NF54,48 h,blood stage,> 10000 nM
O[C@@H](c1cc(C(F)(F)F)nc2c(C(F)(F)F)cccc12)[C@H]1CCCCN1,SYBR Green,,,blood stage,17 nM
NCCCNc1nc2ccccc2n1Cc1ccccc1,,NF54,,blood stage,4090 nM
O=C(O)c1cc(F)ccc1NC(=O)c1ccccc1-c1ccccc1,resazurin,NF54,48 h,gametocyte,674 nM
NCCNc1nc2cc(Cl)ccc2n1Cc1ccccc1,,NF54,,blood stage,245 nM
O=C1C(O)=C([C@H]2CC[C@H](c3ccc(Cl)cc3)CC2)C(=O)c2ccccc21,,3D7,24 h,blood stage,6.5 nM
Cc1cccc(C(=O)O)c1NC(=O)c1ccccc1-c1ccccc1,resazurin,NF54,48 h,gametocyte,> 10000 nM
C/C=C/C=C/C=C/c1c(O)cc(CC=C(C)C)c(O)c1C=O,,D6,72 h,blood stage,1.8 µg/mL
Fc1cc(F)cc(-c2nc3c(N4CCC(CN5CCN(CC(F)(F)F)CC5)CC4)nccc3[nH]2)c1,,NF54,,blood stage,< 100 nM
O=C(O)c1ccc(-n2nc(-c3ccccc3O)nc2-c2ccccc2O)cc1,SYBR Green,,,blood stage,47700 nM
O=C(O)c1ccccc1NC(=O)c1ccccc1-c1ccccc1,resazurin,NF54,48 h,gametocyte,> 10000 nM
Cc1ccc2oc(-c3cc(NC(=O)Cc4ccccc4)ccc3Cl)nc2c1,SYBR Green,,,blood stage,23400 nM
COC1=CC(c2ccco2)=NC1=Cc1ccc(CCCCCCCCCC(C)O)[nH]1 (stereo not shown),,D6,,blood stage,> 2500 nM
CN1CCN(C2CCN(c3nccc4[nH]c(-c5cccc(C#N)c5)nc34)CC2)CC1,,NF54,,blood stage,< 100 nM
c1ccc(Cn2c(N3CCNCC3)nc3cc(-c4ccccc4)ccc32)cc1,,NF54,,blood stage,6960 nM
C[C@@H]1CC[C@H]2[C@@H](C)C(=O)O[C@@H]3O[C@@]4(C)CC[C@@H]1[C@]32OO4,,D6,72 h,blood stage,0.0047 µg/mL
C#CCCCCCCCCCCCC(O)CC(O)CO (stereo not shown),,D6,,blood stage,25.9 µg/mL
O=C(Nc1ccc2c(c1)B(O)OC2)Nc1ccc(F)c(C(F)(F)F)c1,,NF54,,blood stage,3100 nM
Clc1ccc2c(c1)nc(NCCN1CCOCC1)n2Cc1ccccc1,,NF54,,blood stage,8520 nM
Cc1onc(-c2ccccc2)c1-c1ccc(S(N)(=O)=O)cc1,SYBR Green,,,blood stage,> 100000 nM
COc1cc(NC(C)CCCNCOC(=O)NCCCC(C)Nc2cc(OC)cc3cccnc23)c2ncccc2c1.Cl.Cl (stereo not shown),,W2,,"drug-resistant strain, blood stage",2.7 µg/mL
Cc1cc(NCCc2ccccc2)nc(N=C(N)Nc2ccc(Cl)cc2)n1,SYBR Green,,,blood stage,280 nM
Brc1ccc2c(c1)nc(C1CCNCC1)n2Cc1ccccc1,,NF54,,blood stage,28 nM
CCN(CC)CCCC(C)Nc1ccnc2cc(Cl)ccc12 (stereo not shown),,NF54,,blood stage,4.2 nM
